Entries after “also recorded” stand apart in the source; their conditions may differ.
Columns and labels:
GPR55 F6.55A [1] = target: T1, GPR55 F6.55A (Homo sapiens, UniProt Q9Y2T6, F246A); assay: SRF luciferase assay, F6.55A mutant; assay type: cell-based
GPR55 K2.60A [2] = target: T2, GPR55 K2.60A (Homo sapiens, UniProt Q9Y2T6, K80A); assay: SRE luciferase assay, K2.60A mutant; assay type: cell-based
Method in brief: (§1)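 HA-tagged human GPR55 (WT or sequence-confirmed site-directed mutant, pcDNA3) co-transfected by lipofection with pGL4.33 luc2P/SRE reporter into HEK293 cells; 60,000 cells/well, switched to 1% FBS/DMEM after 5 h, overnight. Agonist test compounds (10 mM DMSO stocks) added for 5 h in serum-free DMEM, 37°C. Cells lysed 10 min at room temperature, luciferin injected, luminescence read immediately (RLU). EC50 from sigmoidal nonlinear regression.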

GPR55 F6.48A [3] = target: T3, GPR55 F6.48A (Homo sapiens, UniProt Q9Y2T6, F239A); assay: SRE luciferase assay, F6.48A mutant; assay type: cell-based
T3 sequence (Q9Y2T6 whole entry F239A): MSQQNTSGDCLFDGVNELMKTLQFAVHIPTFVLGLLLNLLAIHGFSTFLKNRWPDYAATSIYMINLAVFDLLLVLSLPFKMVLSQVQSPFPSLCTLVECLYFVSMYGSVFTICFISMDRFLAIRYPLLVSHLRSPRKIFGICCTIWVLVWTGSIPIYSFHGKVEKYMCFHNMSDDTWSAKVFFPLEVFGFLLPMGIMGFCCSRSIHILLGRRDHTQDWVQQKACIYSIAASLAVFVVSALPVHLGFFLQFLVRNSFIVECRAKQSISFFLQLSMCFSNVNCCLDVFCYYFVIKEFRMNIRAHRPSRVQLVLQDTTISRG
Method in brief: as §1

GPR55 M3.36A [4] = target: T4, GPR55 M3.36A (Homo sapiens, UniProt Q9Y2T6, M105A); assay: SRF luciferase assay, M3.36A mutant; assay type: cell-based
T4 sequence (Q9Y2T6 whole entry M105A): as the sequence (Q9Y2T6 whole entry F239A) above, with M105A, A239F counted along it

GPR55 M3.36A [5] = target: T4, GPR55 M3.36A; assay: SRE luciferase assay, M3.36A mutant; assay type: cell-based
Method in brief: as §1

GPR55 E3.29A [6] = target: T5, GPR55 E3.29A (Homo sapiens, UniProt Q9Y2T6, E98A); assay: SRF luciferase assay, E3.29A mutant; assay type: cell-based
T5 sequence (Q9Y2T6 whole entry E98A): as the sequence (Q9Y2T6 whole entry F239A) above, with E98A, A239F counted along it

GPR55 Q7.36N = GPR55 Q7.36N (Homo sapiens, UniProt Q9Y2T6, Q271N); assay: SRE luciferase assay, Q7.36N mutant; assay type: cell-based
Sequence of GPR55 Q7.36N (Q9Y2T6 whole entry Q271N): as the sequence (Q9Y2T6 whole entry F239A) above, with A239F, Q271N counted along it
Method in brief: as §1

GPR55 F6.48A [7] = target: T3, GPR55 F6.48A; assay: SRF luciferase assay, F6.48A mutant; assay type: cell-based
GPR55 E3.29L [8] = target: T6, GPR55 E3.29L (Homo sapiens, UniProt Q9Y2T6, E98L); assay: SRF luciferase assay, E3.29L mutant; assay type: cell-based
T6 sequence (Q9Y2T6 whole entry E98L): as the sequence (Q9Y2T6 whole entry F239A) above, with E98L, A239F counted along it

GPR55 F6.55A [9] = target: T1, GPR55 F6.55A; assay: SRE luciferase assay, F6.55A mutant; assay type: cell-based
Method in brief: as §1

GPR55 C(260)A [10] = target: T7, GPR55 C(260)A (Homo sapiens, UniProt Q9Y2T6, C260A); assay: SRF luciferase assay, C; assay type: cell-based
T7 sequence (Q9Y2T6 whole entry C260A): as the sequence (Q9Y2T6 whole entry F239A) above, with A239F, C260A counted along it

GPR55 E3.29L [11] = target: T6, GPR55 E3.29L; assay: SRE luciferase assay, E3.29L mutant; assay type: cell-based
Method in brief: as §1

GPR55 F6.55L [12] = target: T8, GPR55 F6.55L (Homo sapiens, UniProt Q9Y2T6, F246L); assay: SRE luciferase assay, F6.55L mutant; assay type: cell-based
T8 sequence (Q9Y2T6 whole entry F246L): as the sequence (Q9Y2T6 whole entry F239A) above, with A239F, F246L counted along it
Method in brief: as §1

GPR55 Q7.36A = GPR55 Q7.36A (Homo sapiens, UniProt Q9Y2T6, Q271A); assay: SRE luciferase assay, Q7.36A mutant; assay type: cell-based
Sequence of GPR55 Q7.36A (Q9Y2T6 whole entry Q271A): as the sequence (Q9Y2T6 whole entry F239A) above, with A239F, Q271A counted along it
Method in brief: as §1

GPR55 C(10)A [13] = target: T9, GPR55 C(10)A (Homo sapiens, UniProt Q9Y2T6, C10A); assay: SRE luciferase assay, C; assay type: cell-based
T9 sequence (Q9Y2T6 whole entry C10A): as the sequence (Q9Y2T6 whole entry F239A) above, with C10A, A239F counted along it
Method in brief: as §1

GPR55 Y3.32L [14] = target: T10, GPR55 Y3.32L (Homo sapiens, UniProt Q9Y2T6, Y101L); assay: SRF luciferase assay, Y3.32L mutant; assay type: cell-based
T10 sequence (Q9Y2T6 whole entry Y101L): as the sequence (Q9Y2T6 whole entry F239A) above, with Y101L, A239F counted along it

WT GPR55 [15] = target: T11, WT GPR55 (Homo sapiens, UniProt Q9Y2T6); assay: SRF luciferase assay, WT GPR55; assay type: cell-based
T11 sequence (Q9Y2T6 whole entry): as the sequence (Q9Y2T6 whole entry F239A) above, with A239F counted along it

GPR55 Y3.32F [16] = target: T12, GPR55 Y3.32F (Homo sapiens, UniProt Q9Y2T6, Y101F); assay: SRE luciferase assay, Y3.32F mutant; assay type: cell-based
T12 sequence (Q9Y2T6 whole entry Y101F): as the sequence (Q9Y2T6 whole entry F239A) above, with Y101F, A239F counted along it
Method in brief: as §1

GPR55 Q6.58M = GPR55 Q6.58M (Homo sapiens, UniProt Q9Y2T6, Q249M); assay: SRE luciferase assay, Q6.58M mutant; assay type: cell-based
Sequence of GPR55 Q6.58M (Q9Y2T6 whole entry Q249M): as the sequence (Q9Y2T6 whole entry F239A) above, with A239F, Q249M counted along it
Method in brief: as §1

GPR55 = conditions: agonist screen of the NIH library; cited from earlier work
GPR55 E3.29A [17] = target: T5, GPR55 E3.29A; assay: SRE luciferase assay, E3.29A mutant; assay type: cell-based
Method in brief: as §1

GPR55 C(260)A [18] = target: T7, GPR55 C(260)A; assay: SRE luciferase assay, C; assay type: cell-based
Method in brief: as §1

GPR55 Y3.32F [19] = target: T12, GPR55 Y3.32F; assay: SRF luciferase assay, Y3.32F mutant; assay type: cell-based
GPR55 H(170)F = GPR55 H(170)F (Homo sapiens, UniProt Q9Y2T6, H170F); assay: SRE luciferase assay, H; assay type: cell-based
Sequence of GPR55 H(170)F (Q9Y2T6 whole entry H170F): as the sequence (Q9Y2T6 whole entry F239A) above, with H170F, A239F counted along it
Method in brief: as §1

GPR55 Y3.32L [20] = target: T10, GPR55 Y3.32L; assay: SRE luciferase assay, Y3.32L mutant; assay type: cell-based
Method in brief: as §1

GPR55 K2.60A [21] = target: T2, GPR55 K2.60A; assay: SRF luciferase assay, K2.60A mutant; assay type: cell-based
GPR55 F6.55L [22] = target: T8, GPR55 F6.55L; assay: SRF luciferase assay, F6.55L mutant; assay type: cell-based
GPR55 C(10)A [23] = target: T9, GPR55 C(10)A; assay: SRF luciferase assay, C; assay type: cell-based
WT GPR55 [24] = target: T11, WT GPR55; assay: SRE luciferase assay, WT GPR55; assay type: cell-based

T2 sequence (Q9Y2T6 whole entry K80A): as the sequence (Q9Y2T6 whole entry F239A) above, with K80A, A239F counted along it
T1 sequence (Q9Y2T6 whole entry F246A): as the sequence (Q9Y2T6 whole entry F239A) above, with A239F, F246A counted along it

EC50 (GPR55 F6.55A [1]): 550 nM
SRF response compared with WT (in words) (GPR55 F6.55A [1]; F6.55A): higher EC50 values than WT
Fold/WT, SRF EC50 (GPR55 F6.55A [1]; F6.55A vs WT): 17 fold
EC50, SRE response (GPR55 K2.60A [2]; transfected HEK293, n ≥ 3): NO response
EC50 (GPR55 F6.48A [3]): 514 nM
Fold/WT, SRE EC50 (GPR55 F6.48A [3]; F6.48A vs WT): 9 fold
EC50 (GPR55 M3.36A [4]): 2040 nM
SRF response compared with WT (in words) (GPR55 M3.36A [4]; M3.36A): reduced responses
Fold/WT, SRF EC50 (GPR55 M3.36A [4]; M3.36A vs WT): 62 fold
EC50 (GPR55 M3.36A [5]): 900 nM
Fold/WT, SRE EC50 (GPR55 M3.36A [5]; M3.36A vs WT): 16 fold
EC50 (GPR55 E3.29A [6]): > 30000 nM
SRF response compared with WT (in words) (GPR55 E3.29A [6]; E3.29A): reduced responses
EC50 (GPR55 Q7.36N): 154 nM
SRE response compared with WT (in words) (GPR55 Q7.36N; Q7.36N): retains WT signalling
Fold/WT, SRE EC50 (GPR55 Q7.36N; Q7.36N vs WT): 3 fold
EC50 (GPR55 F6.48A [7]): 335 nM
SRF response compared with WT (in words) (GPR55 F6.48A [7]; F6.48A): reduced responses
Fold/WT, SRF EC50 (GPR55 F6.48A [7]; F6.48A vs WT): 10 fold
EC50 (GPR55 E3.29L [8]): > 30000 nM
SRF response compared with WT (in words) (GPR55 E3.29L [8]; E3.29L): reduced responses
EC50 (GPR55 F6.55A [9]): 840 nM
SRE response compared with WT (in words) (GPR55 F6.55A [9]; F6.55A): right shifted curves
Fold/WT, SRE EC50 (GPR55 F6.55A [9]; F6.55A vs WT): 15 fold
EC50 (GPR55 C(260)A [10]): 363 nM
SRF response compared with WT (in words) (GPR55 C(260)A [10]; C(260)A): less response than WT
Fold/WT, SRF EC50 (GPR55 C(260)A [10]; C(260)A vs WT): 11 fold
EC50 (GPR55 E3.29L [11]): > 30000 nM
EC50 (GPR55 F6.55L [12]): 5130 nM
SRE response compared with WT (in words) (GPR55 F6.55L [12]; F6.55L): right shifted curves
Fold/WT, SRE EC50 (GPR55 F6.55L [12]; F6.55L vs WT): 92 fold
EC50 (GPR55 Q7.36A): 230 nM
SRE response compared with WT (in words) (GPR55 Q7.36A; Q7.36A): retains WT signalling
Fold/WT, SRE EC50 (GPR55 Q7.36A; Q7.36A vs WT): 4 fold
EC50 (GPR55 C(10)A [13]): 635 nM
Fold/WT, SRE EC50 (GPR55 C(10)A [13]; C(10)A vs WT): 11 fold
EC50 (GPR55 Y3.32L [14]): 864000 nM
SRF response compared with WT (in words) (GPR55 Y3.32L [14]; Y3.32L): right shifted curves
Fold/WT, SRF EC50 (GPR55 Y3.32L [14]; Y3.32L vs WT): 26182 fold
EC50 (WT GPR55 [15]): 33 nM
EC50 (GPR55 Y3.32F [16]): 1660 nM
SRE response compared with WT (in words) (GPR55 Y3.32F [16]; Y3.32F): right shifted SRE response curves
Fold/WT, SRE EC50 (GPR55 Y3.32F [16]; Y3.32F vs WT): 30 fold
EC50 (GPR55 Q6.58M): 72 nM
Fold/WT, SRE EC50 (GPR55 Q6.58M; Q6.58M vs WT): 1 fold
EC50 (GPR55 E3.29A [17]): > 30000 nM
EC50 (GPR55 C(260)A [18]): 657 nM
Fold/WT, SRE EC50 (GPR55 C(260)A [18]; C(260)A vs WT): 12 fold
EC50 (GPR55 Y3.32F [19]): 851 nM
SRF response compared with WT (in words) (GPR55 Y3.32F [19]; Y3.32F): right shifted curves
Fold/WT, SRF EC50 (GPR55 Y3.32F [19]; Y3.32F vs WT): 26 fold
EC50 (GPR55 H(170)F): 341 nM
SRE response compared with WT (in words) (GPR55 H(170)F; H(170)F): slight difference from that of WT
Fold/WT, SRE EC50 (GPR55 H(170)F; H(170)F vs WT): 6 fold
EC50 (GPR55 Y3.32L [20]): 9510 nM
SRE response compared with WT (in words) (GPR55 Y3.32L [20]; Y3.32L): right shifted SRE response curves
Fold/WT, SRE EC50 (GPR55 Y3.32L [20]; Y3.32L vs WT): 170 fold
EC50, SRF response (GPR55 K2.60A [21]; transfected HEK293, n ≥ 3): NO response
EC50 (GPR55 F6.55L [22]): 10500 nM
SRF response compared with WT (in words) (GPR55 F6.55L [22]; F6.55L): higher EC50 values than WT
Fold/WT, SRF EC50 (GPR55 F6.55L [22]; F6.55L vs WT): 318 fold
EC50 (GPR55 C(10)A [23]): 554 nM
SRF response compared with WT (in words) (GPR55 C(10)A [23]; C(10)A): less response than WT
Fold/WT, SRF EC50 (GPR55 C(10)A [23]; C(10)A vs WT): 17 fold
EC50 (WT GPR55 [24]): 56 nM
Structure (SMILES): Cc1cccc(N2CCN(C(=O)c3cc(S(=O)(=O)N(C)C)ccc3N3CCCC3)CC2)c1C [ML184, 3-[4-(2,3-dimethylphenyl)piperazine-1-carbonyl]-N,N-dimethyl-4-pyrrolidin-1-ylbenzenesulfonamide]
SRE response compared with WT (in words) (GPR55 K2.60A [2]): complete loss of signalling; also recorded: did not show any response
SRE response compared with WT (in words) (GPR55 F6.48A [3]; F6.48A): SRE induction comparable to wild-type; also recorded: increased EC50 values
SRE response compared with WT (in words) (GPR55 M3.36A [5]; M3.36A): SRE induction comparable to wild-type; also recorded: increased EC50 values
SRE response compared with WT (in words) (GPR55 E3.29L [11]; E3.29L): profound reduction of receptor signalling; also recorded: very little responses
SRE response compared with WT (in words) (GPR55 Q6.58M; Q6.58M): retained WT signalling; also recorded: almost identical to that of WT
EC50 (GPR55): 263 nM
SRE response compared with WT (in words) (GPR55 E3.29A [17]; E3.29A): profound reduction of receptor signalling; also recorded: very little responses
SRF response compared with WT (in words) (GPR55 K2.60A [21]): not able to induce any response; also recorded: complete loss of signalling

— publication PMC5338039 (Biochemistry, 2017)
